ChEMBL document CHEMBL3526142, “Biotransformation of a novel antimitotic agent, I-387, by mouse, rat, dog, monkey, and human liver microsomes and in vivo pharmacokinetics in mice” (Drug Metab Dispos, 2011)

Legend:
Liver = assay: Drug level in mouse liver microsomes assessed as compound retention time treated with 0.5 uM I-387 after 2 hrs by LC-MS/MS analysis; type: ADME
In short: (§1)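 Pooled liver microsomes (1 mg/ml protein) incubated with 0.5 µM substrate and 3 mM NADPH in 65 mM potassium phosphate, pH 7.4, 1% methanol, at 37°C for 2 h. Stopped with ice-cold acetonitrile containing internal standard, centrifuged. Supernatant analysed by LC-MS/MS on a C18 column, 15-min gradient, with product ion scans for metabolite identification.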

Liver microsome [1] = assay: Drug level in human liver microsomes assessed as compound retention time treated with 0.5 uM I-387 after 2 hrs by LC-MS/MS analysis; type: ADME; in short: as §1
Liver microsome [2] = assay: Drug level in rat liver microsomes assessed as compound retention time treated with 0.5 uM I-387 after 2 hrs by LC-MS/MS analysis; type: ADME; in short: as §1
[3] = Retention time of the compound at 0.5 uM by LC-MS/MS analysis; type: physicochemical
In short: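 After a 2 h incubation at 37°C with liver microsomes (1 mg/ml protein, 3 mM NADPH, 0.5 μM substrate, pH 7.4 phosphate buffer), samples were quenched with acetonitrile and centrifuged. Supernatant separated on a C18 column (15 min run, linear gradient 100% A to 100% B over 7 min) with LC-MS/MS ion trap detection.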

Liver microsome [4] = assay: Drug level in dog liver microsomes assessed as compound retention time treated with 0.5 uM I-387 after 2 hrs by LC-MS/MS analysis; type: ADME, Canis lupus familiaris; in short: as §1
[5] = Drug level in monkey liver microsomes assessed as compound retention time treated with 0.5 uM I-387 after 2 hrs by LC-MS/MS analysis; type: ADME, Macaca mulatta; settings: rhesus monkey; in short: as §1

SMILES: COc1cc(C(O)c2cccc(-c3cc4ccccc4[nH]3)c2)cc(OC)c1OC (stereo unspecified)
- Drug metabolism (Liver): metabolite_detected
- Drug metabolism (Liver microsome [1]): metabolite_detected
- Drug metabolism (Liver microsome [2]): metabolite_detected
- Retention_time [3]: 10.5 min
- Drug metabolism (Liver microsome [4]): metabolite_detected
- Drug metabolism [5]: metabolite_detected
